The source made the active and inactive calls. No cut-off for these calls is given here.

The subject of data set [1] is Escherichia coli. Nature of the data set: Dark toxicity against wild type Escherichia coli K-12 assessed as reduction in bacterial load at 1 to 20 uM incubated for 30 mins. Type of data set: organism-based. The settings on record: in vitro, 0.5 h. Put shortly: (§1)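 E. coli K-12 and isogenic TolC knockout JW5503-1 were exposed to compound at 1-20 μM, then illuminated with 652 nm red light at 100 mW/cm2 to 6 J/cm2, or kept dark. Serially diluted aliquots were plated for CFU and survival fraction determined. Mean ± SEM from three independent experiments.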

Data set [2] relates to Acinetobacter baumannii. Nature of the data set: Photodynamic antibacterial activity against Acinetobacter baumannii AB Iraqi 007 infected in BALB/c mouse needle back-scratch wound abrasion infection model assessed as reduction in bacterial load in shaved dorsal surfaces of mouse after 15 mins followed by 36 J/cm'2 irradiation with red light over 20 mins by bioluminescence imaging method. Format: functional. Also noted: scale not given: the % may be the effect or the level left. The method in brief: (§2)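 Bioluminescent A. baumannii inoculated into needle-scratch wounds on shaved mouse backs. Sites got 40 μL of a 250 μM stock of compound, then 652 nm red light at 0, 12, 36, 84, 108 and 120 J/cm2, or were kept dark (dark controls). Normalized wound RLU (mean ± SEM, 4-6 mice/group) was imaged during illumination, then daily for 14 days.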

The test system of data set [3] is Escherichia coli. Nature of the data set: Dark toxicity against TolC deficient Escherichia coli JW5503-1 assessed as reduction in bacterial load at 1 to 20 uM incubated for 30 mins. Type of data set: organism-based. The settings on record: in vitro, 0.5 h. Put shortly:
as §1

Data set [4] deals with Acinetobacter baumannii. Nature of the data set: Dark toxicity against wild type Acinetobacter baumannii AB007 assessed as reduction in bacterial load at 1 to 20 uM incubated for 30 mins. Format: organism-based. The settings on record: in vitro, 0.5 h. The method in brief:
(§3)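 A. baumannii AB007 was exposed to compound at 1-20 μM, with or without red-light illumination, alongside dark controls. Survival fraction came from CFU counts. Mean ± SEM from three independent experiments.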

Data set [5] has as its system Acinetobacter baumannii. Nature of the data set: Dark toxicity against Acinetobacter baumannii AB Iraqi 007 infected in BALB/c mouse needle back-scratch wound abrasion infection model assessed as reduction in bacterial load in shaved dorsal surfaces of mouse measured after 15 mins by bioluminescence imaging method. Type of data set: organism-based. Further details: scale not given: the % may be the effect or the level left. Particulars: in vivo, 0.25 h. The method in brief: as §2

Data set [6] deals with Escherichia coli. In words: Photodynamic antibacterial activity against wild type Escherichia coli K-12 assessed as bacterial killing at 10 uM incubated for 30 mins followed by 6 J/cm'2 irradiation with red light relative to control. Format: functional. Put shortly:
as §1

Data set [7] relates to Acinetobacter baumannii. Nature of the data set: Photodynamic antibacterial activity against Acinetobacter baumannii AB Iraqi 007 infected in BALB/c mouse needle back-scratch wound abrasion infection model assessed as reduction in bacterial load in shaved dorsal surfaces of mouse after 15 mins followed by up to 120 J/cm'2 irradiation with red light over 20 mins measured up to 6 days by bioluminescence imaging method. Type of data set: functional, organism-based. Put shortly:
as §2

In data set [8] the test system is Acinetobacter baumannii. Nature of the data set: Photodynamic antibacterial activity against Acinetobacter baumannii AB Iraqi 007 infected in BALB/c mouse needle back-scratch wound abrasion infection model assessed as reduction in bacterial load in shaved dorsal surfaces of mouse after 15 mins followed by 84 J/cm'2 irradiation with red light over 20 mins by bioluminescence imaging method. Format: functional, organism-based. The method in brief:
as §2

Data set [9] relates to Escherichia coli. Nature of the data set: Photodynamic antibacterial activity against wild type Escherichia coli K-12 assessed as bacterial killing at 20 uM incubated for 30 mins followed by 6 J/cm'2 irradiation with red light relative to control. Format: functional. The method in brief: as §1
In data set [10] the test system is Escherichia coli. In words: Photodynamic antibacterial activity against TolC deficient Escherichia coli JW5503-1 assessed as bacterial killing at 10 uM incubated for 30 mins followed by 6 J/cm'2 irradiation with red light relative to control. Type of data set: functional. Put shortly: as §1
Data set [11] concerns Acinetobacter baumannii. In words: Dark toxicity against Acinetobacter baumannii AB Iraqi 007 infected in BALB/c mouse needle back-scratch wound abrasion infection model assessed as bacterial load in shaved dorsal surfaces of mouse after 15 mins measured after 1 day by bioluminescence imaging method. Type of data set: organism-based. The settings on record: in vivo. Put shortly: as §2

Data set [12] concerns Acinetobacter baumannii. In words: Dark toxicity against Acinetobacter baumannii AB Iraqi 007 infected in BALB/c mouse needle back-scratch wound abrasion infection model assessed as reduction in bacterial load in shaved dorsal surfaces of mouse after 15 mins measured after 12 days by bioluminescence imaging method. Format: organism-based. The settings on record: in vivo. Put shortly:
as §2

In data set [13] the test system is Acinetobacter baumannii. In words: Photodynamic antibacterial activity against wild type Acinetobacter baumannii AB007 assessed as bacterial killing at 20 uM incubated for 30 mins followed by 6 J/cm'2 irradiation with red light relative to control. Format: functional. The method in brief: as §3
Data set [14] relates to Escherichia coli. In words: Photodynamic antibacterial activity against TolC deficient Escherichia coli JW5503-1 assessed as bacterial killing at 20 uM incubated for 30 mins followed by 6 J/cm'2 irradiation with red light relative to control. Type of data set: functional. The method in brief: as §1
Data set [15] has as its system Acinetobacter baumannii. Nature of the data set: Photodynamic antibacterial activity against Acinetobacter baumannii AB Iraqi 007 infected in BALB/c mouse needle back-scratch wound abrasion infection model assessed as reduction in bacterial load in shaved dorsal surfaces of mouse after 15 mins followed by up to 120 J/cm'2 irradiation with red light over 20 mins measured after 10 days by bioluminescence imaging method. Format: functional, organism-based. Put shortly: as §2

Data set [16] concerns Escherichia coli. In words: Photodynamic antibacterial activity against enteropathogenic Escherichia coli WS2572 infected in BALB/c mouse full-thickness third-degree burn infection model assessed as reduction in bacterial load in shaved dorsal surfaces of mouse after 15 mins followed by up to 120 J/cm'2 irradiation with red light over 20 mins measured after 1 day by bioluminescence imaging method. Type of data set: functional, organism-based. The method in brief:
(§4)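 Mouse full-thickness third-degree burn on the shaved back, inoculated with bioluminescent EPEC WS2572. Wounds got 40 μL of 250 μM stock compound, then 652 nm red light at 0, 12, 36, 84, 108 and 120 J/cm2 or no light. Normalized wound RLU (mean ± SEM, 4-6 mice/group) was imaged during illumination and daily for 14 days after.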

Data set [17] has as its system Escherichia coli. In words: Photodynamic antibacterial activity against enteropathogenic Escherichia coli WS2572 infected in BALB/c mouse full-thickness third-degree burn infection model assessed as reduction in bacterial load in shaved dorsal surfaces of mouse after 15 mins followed by up to 120 J/cm'2 irradiation with red light over 20 mins measured after 12 days by bioluminescence imaging method. Type of data set: functional, organism-based. Put shortly: as §4

Data set [18] concerns Acinetobacter baumannii. In words: Photodynamic antibacterial activity against Acinetobacter baumannii AB Iraqi 007 infected in BALB/c mouse needle back-scratch wound abrasion infection model assessed as reduction in bacterial load in shaved dorsal surfaces of mouse after 15 mins followed by 108 J/cm'2 irradiation with red light over 20 mins by bioluminescence imaging method. Format: functional, organism-based. The method in brief:
as §2

For data set [19], the system named is Escherichia coli. In words: Dark toxicity against enteropathogenic Escherichia coli WS2572 infected in BALB/c mouse full-thickness third-degree burn infection model assessed as reduction in bacterial load in shaved dorsal surfaces of mouse after 15 mins measured after 1 day by bioluminescence imaging method. Format: organism-based. The settings on record: in vivo. Put shortly: as §4

In data set [20] the test system is Escherichia coli. Nature of the data set: Photodynamic antibacterial activity against enteropathogenic Escherichia coli WS2572 infected in BALB/c mouse full-thickness third-degree burn infection model assessed as reduction in bacterial load in shaved dorsal surfaces of mouse after 15 mins followed by up to 120 J/cm'2 irradiation with red light over 20 mins by bioluminescence imaging method. Type of data set: functional. Further details: scale not given: the % may be the effect or the level left. The method in brief:
as §4

The test system of data set [21] is Acinetobacter baumannii. Nature of the data set: Photodynamic antibacterial activity against Acinetobacter baumannii AB Iraqi 007 infected in BALB/c mouse needle back-scratch wound abrasion infection model assessed as reduction in bacterial load in shaved dorsal surfaces of mouse after 15 mins followed by up to 120 J/cm'2 irradiation with red light over 20 mins measured after 1 day by bioluminescence imaging method. Type of data set: functional. Further details: scale not given: the % may be the effect or the level left. Put shortly: as §2

In data set [22] the test system is Escherichia coli. In words: Dark toxicity against enteropathogenic Escherichia coli WS2572 infected in BALB/c mouse full-thickness third-degree burn infection model assessed as reduction in bacterial load in shaved dorsal surfaces of mouse measured after 15 mins by bioluminescence imaging method. The settings on record: in vivo, 0.25 h. Format: organism-based. Further details: scale not given: the % may be the effect or the level left. The method in brief: as §4

Data set [23] relates to Escherichia coli. In words: Photodynamic antibacterial activity against enteropathogenic Escherichia coli WS2572 infected in BALB/c mouse full-thickness third-degree burn infection model assessed as reduction in bacterial load in shaved dorsal surfaces of mouse after 15 mins followed by 36 J/cm'2 irradiation with red light over 20 mins by bioluminescence imaging method. Type of data set: functional. Also noted: scale not given: the % may be the effect or the level left. The method in brief: as §4

The subject of data set [24] is Escherichia coli. In words: Photodynamic antibacterial activity against enteropathogenic Escherichia coli WS2572 infected in BALB/c mouse full-thickness third-degree burn infection model assessed as reduction in bacterial load in shaved dorsal surfaces of mouse after 15 mins followed by 84 J/cm'2 irradiation with red light over 20 mins by bioluminescence imaging method. Type of data set: functional, organism-based. The method in brief: as §4

Data set [25] deals with Escherichia coli. Nature of the data set: Photodynamic antibacterial activity against enteropathogenic Escherichia coli WS2572 infected in BALB/c mouse full-thickness third-degree burn infection model assessed as reduction in bacterial load in shaved dorsal surfaces of mouse after 15 mins followed by up to 120 J/cm'2 irradiation with red light over 20 mins measured after 10 days by bioluminescence imaging method. Format: functional, organism-based. The method in brief:
as §4

For `CN(CCN(C)c1ccc2nc3ccc(N(C)C)cc3[s+]c2c1)Cc1ccc(-c2cc3cc([N+](=O)[O-])ccc3[nH]2)cc1.[Cl-]`, the Activity result is recorded as “Non-Toxic” in data set [1]; 95% in data set [2]; “Non-Toxic” in data set [3]; “Non-Toxic” in data set [4]; < 25% in data set [5]; > 50% in data set [11]. Besides, the Activity result in data set [12] is on record as “Toxic”. The LCK is listed as 2 in data set [6], 4 in [9], 2 in data set [10] and 7 in [14]. In addition, the outcome in data set [7], in data set [8] and in data set [13] was Active.
For `CN(CCCOc1ccccc1NC(=O)Nc1ccc2ccccc2c1)CCN(C)c1ccc2nc3ccc(N(C)C)cc3[s+]c2c1.[Cl-]`, the Activity entry in data set [1], in [3] and in data set [4] was “Non-Toxic” each time. The LCK in [9] came out at 3; in data set [13], 4; in [14], 4.5.
For `CN(C)c1ccc2nc3ccc(=[N+](C)C)cc-3sc2c1`, the outcome in data set [15], in data set [17], in data set [18], in data set [10] and in data set [13] was Active. Further, the outcome in data set [16] was inactive.
Take `CN(C)c1ccc2nc3ccc(N(C)C)cc3[s+]c2c1.[Cl-]` [METHYLENE BLUE ANHYDROUS]: the Activity entry in data set [1] is “Non-Toxic”; in data set [19], “Not Active”; in [2], 50%; in data set [3], “Non-Toxic”; in data set [4], “Non-Toxic”; in data set [5] it was < 25%. For the same compound, the Activity in [20] is 90%; in data set [21], >50%; in data set [22], 25%; in [11], > 50%; in [12], “Toxic”. Moreover, the results for the LCK in data set [6], in data set [9] and in data set [14] were 2, 2.5 and 3.5, respectively.
For `CN(CCN(C)c1ccc2nc3ccc(N(C)C)cc3[s+]c2c1)C(=O)c1ccc(-c2cc3cc([N+](=O)[O-])ccc3[nH]2)cc1.[Cl-]`, the Activity result in data set [1] was “Non-Toxic”; in [3], “Non-Toxic”; in data set [4], “Non-Toxic”; in [22], 40%; in data set [23], 80%. The LCK in [6] is 4; in data set [9], 6; in data set [10], 6; in [13] it was 4. For the same compound, the outcome in [24], in [25] and in data set [14] was Active.

Source of the values: ChEMBL document CHEMBL4229340, “Attaching NorA efflux pump inhibitors to methylene blue enhances antimicrobial photodynamic inactivation of Escherichia coli and Acinetobacter baumannii in vitro and in vivo” (Bioorg Med Chem Lett, 2018).
